Results gathered from unrelated publications.
Lines come from different studies, so protocols differ.
Target: Serine/threonine-protein kinase Nek9 (NEK9, Homo sapiens, UniProt Q8TD19)
Residues used in one study (Q8TD19 1-979): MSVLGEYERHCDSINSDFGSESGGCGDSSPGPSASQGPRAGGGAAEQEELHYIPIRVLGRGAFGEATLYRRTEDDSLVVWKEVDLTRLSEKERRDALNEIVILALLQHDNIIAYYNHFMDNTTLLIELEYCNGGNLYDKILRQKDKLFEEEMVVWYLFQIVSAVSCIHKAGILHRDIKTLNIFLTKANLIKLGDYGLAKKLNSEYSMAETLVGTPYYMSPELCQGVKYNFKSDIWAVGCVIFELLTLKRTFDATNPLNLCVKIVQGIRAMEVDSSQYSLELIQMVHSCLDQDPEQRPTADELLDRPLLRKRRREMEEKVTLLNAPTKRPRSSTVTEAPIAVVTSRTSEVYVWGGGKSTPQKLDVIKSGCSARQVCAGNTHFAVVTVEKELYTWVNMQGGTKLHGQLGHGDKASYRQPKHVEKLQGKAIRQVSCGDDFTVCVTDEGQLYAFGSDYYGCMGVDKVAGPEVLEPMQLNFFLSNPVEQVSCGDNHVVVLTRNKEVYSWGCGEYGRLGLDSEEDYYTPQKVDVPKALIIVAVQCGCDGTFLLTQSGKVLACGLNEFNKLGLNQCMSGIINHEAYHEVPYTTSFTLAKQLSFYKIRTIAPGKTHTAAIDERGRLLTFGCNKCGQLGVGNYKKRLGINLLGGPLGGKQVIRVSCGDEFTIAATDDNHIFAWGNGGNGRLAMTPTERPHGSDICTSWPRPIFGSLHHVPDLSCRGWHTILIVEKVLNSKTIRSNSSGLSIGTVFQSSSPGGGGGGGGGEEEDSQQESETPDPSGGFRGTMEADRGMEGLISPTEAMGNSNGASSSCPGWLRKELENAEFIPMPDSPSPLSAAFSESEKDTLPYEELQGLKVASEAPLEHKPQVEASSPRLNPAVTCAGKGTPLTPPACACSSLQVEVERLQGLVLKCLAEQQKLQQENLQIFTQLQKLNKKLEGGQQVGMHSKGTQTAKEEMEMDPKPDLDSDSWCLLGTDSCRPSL

Compound | assay | test system | conditions | measurement | value
Cn1cc(-c2cccc(N3CCc4c(sc5c4CC(C)(C)C5)C3=O)c2CO)cc(Nc2ccncn2)c1=O | enzyme activity, inhibitor |  | 1 µM | inhibition | -1%
CCN1CCN(Cc2ccc(NC(=O)c3ccc(C)c(Oc4ccnc5[nH]ccc45)c3)cc2C(F)(F)F)CC1 | target engagement in cells, inhibitor, chemoproteomics | Huh-7 | 10 µM | inhibition | -10.9%
CC(C)(C)c1cc(C=C(C#N)C#N)cc(Br)c1O | enzyme activity, inhibitor |  | 0.5 µM | remaining activity | 103%
COc1ncccc1-c1cnn2ccc(N3CCN(C(=O)OC(C)C)CC3)nc12 | binding, competition with immobilised ligand |  | 1 µM | remaining binding | 100%
Nc1ncc(-c2nc(N3CCOCC3)nc(N3CCOCC3)n2)c(C(F)F)n1 | binding, competition with immobilised ligand |  | 10 µM | remaining binding | 92%
Cn1cncc1[C@](O)(COc1ccc(C#N)cc1-c1ccc(OC(F)(F)F)cc1)c1ccc(C#N)cc1 | cell-free assay, competition with immobilised ligand |  | 1 µM | remaining binding | 72%
O=c1[nH]c2ccccc2n1C1CCN(Cc2ccc(-c3[nH]c4cc5ncnc5cc4nc3-c3ccccc3)cc2)CC1 | cell-free assay |  | 0.5 µM | remaining signal | 99.2%
Cn1cc(-c2cc(F)cc(N3CCn4c(cc5c4CCCC5)C3=O)c2CO)cc(Nc2ccc(N3CCN(C4COC4)CC3)cn2)c1=O | enzyme activity, inhibitor |  | 0.1 µM | inhibition | 6%
